Only some compounds are listed: those with a hit (about 1.2% of all), similar ones and a draw of the others.
IDE cell inh: cellular human IDE inhibition | 320,000 tested, 0.41% active | inhibition, % at 5.59 µM | P14735 | HEK cells, FAbetaB cleavage, fluorescence polarization | AID 434962;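 active = percent inhibition above the average of all tested compounds plus 3 SD, set per screening campaign, cut at about 16% in these data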;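 note: IDE supplied by intact live HEK cells; FP after avidin binding of uncleaved biotin substrate so inhibition keeps polarization high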
Target sequence (P14735 whole entry, looked up): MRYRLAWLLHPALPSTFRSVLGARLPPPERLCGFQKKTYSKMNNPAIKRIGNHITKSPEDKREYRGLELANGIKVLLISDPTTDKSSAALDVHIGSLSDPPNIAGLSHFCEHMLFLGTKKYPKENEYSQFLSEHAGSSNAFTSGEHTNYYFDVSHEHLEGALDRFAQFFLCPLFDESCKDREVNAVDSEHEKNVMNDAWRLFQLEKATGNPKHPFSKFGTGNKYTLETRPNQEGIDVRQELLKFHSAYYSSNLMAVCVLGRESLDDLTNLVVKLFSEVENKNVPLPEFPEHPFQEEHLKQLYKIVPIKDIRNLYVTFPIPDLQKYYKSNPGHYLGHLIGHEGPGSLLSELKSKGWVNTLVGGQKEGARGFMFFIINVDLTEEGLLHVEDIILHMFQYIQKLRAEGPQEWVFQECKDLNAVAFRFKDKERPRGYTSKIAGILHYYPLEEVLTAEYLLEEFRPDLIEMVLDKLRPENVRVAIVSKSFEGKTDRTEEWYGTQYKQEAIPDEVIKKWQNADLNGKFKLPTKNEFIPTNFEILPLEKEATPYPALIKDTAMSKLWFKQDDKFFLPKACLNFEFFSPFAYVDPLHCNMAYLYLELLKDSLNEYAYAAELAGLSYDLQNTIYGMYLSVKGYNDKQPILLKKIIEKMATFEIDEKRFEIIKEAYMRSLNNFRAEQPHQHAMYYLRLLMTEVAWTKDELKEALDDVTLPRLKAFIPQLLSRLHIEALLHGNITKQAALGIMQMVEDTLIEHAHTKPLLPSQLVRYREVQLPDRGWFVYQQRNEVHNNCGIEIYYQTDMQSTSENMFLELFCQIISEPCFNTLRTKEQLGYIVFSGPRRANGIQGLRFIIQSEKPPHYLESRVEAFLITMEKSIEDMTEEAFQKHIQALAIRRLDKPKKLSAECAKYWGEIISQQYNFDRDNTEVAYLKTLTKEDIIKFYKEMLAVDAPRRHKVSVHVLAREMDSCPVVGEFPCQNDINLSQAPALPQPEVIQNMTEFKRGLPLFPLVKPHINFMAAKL
PREPL inhibitor: inhibitors of human prolyl oligopeptidase-like enzyme PREPL; Q4J6C6; recombinant PREPL, fluorescence polarization activity-based probe; inhibition, % at 5.96 µM; 320,000 tested, 0.68% active; in the data active = inhibition above about 43%
ASAP1 inh: blocks human ASAP1-stimulated Arf1 GTP hydrolysis. Q9ULH1. AID 624377. GDP FP detection. 360,000 tested, 0.19% active. inhibition, % at 16.5 µM; in the data active = inhibition above about 25%
ARFGAP1 inh: inhibitors of rat ARFGAP1 | AID 651572 | inhibition, % at 16.5 µM | Arfgap1-stimulated ARF1 GTP hydrolysis, GDP FP detection | 360,000 tested, 0.26% active | Q62848;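 active = inhibition above a per-plate limit, mean inhibition of low control wells plus 3 SD, cut at about 25% in these data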
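System: truncated rat Arfgap1 GAP domain / Benchmarks: high control wells lacking Arfgap1, low control full reaction with DMSO / Times: compound-enzyme preincubation 20 min, reaction 120 min, detection 60 min, 25 °C / Repeats: one replicate per compound / Also added: human ARF1(Δ1-17)-GTP substrate / Measured by: Tracer-displacement fluorescence polarization with EDTA stop, 620/688 nm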
IDE act: IDE (human) activation, cell-based | AID 493087 | HEK cells, FAbeta-B cleavage, fluorescence polarization; 0% vehicle, 100% cell-free pure enzyme wells | activation, % at 5.96 µM | P14735 | 340,000 tested, 0.073% active;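 active = activation above the mean of all tested compounds plus 3 SD, set per screening campaign, cut at about 17% in these data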
Numbers stand for hits; i = inactive; nt = not tested or not shown.

SMILES	IDE cell inh	PREPL inhibitor	ASAP1 inh	ARFGAP1 inh	IDE act
Cc1ccc(NC2=C/C(=N/S(=O)(=O)c3cccs3)c3ccccc3C2=O)cc1	i	i	33.1	i	i
OCCCc1nc2n(n1)C(c1cccs1)C=C(c1ccccc1)N2 (configuration not stated)	78.3	i	nt	nt	nt
Cc1cccc(NS(=O)(=O)c2cc(C(=O)N3CCOCC3)ccc2Cl)c1	i	i	i	i	i
CC(Oc1ncnc2ccccc12)C(=O)Nc1cccc(S(=O)(=O)N2CCOCC2)c1 (configuration not stated)	i	i	i	i	i
Cc1cc(C)cc(NC(=O)CSc2nnc(CN3CCOCC3)n2C)c1	i	i	i	i	i
COC(=O)CCC(=O)OC1(C)C(=O)C2=CN(CCCOC(C)C)C(c3ccc(OC)cc3)=CC2=C(Br)C1=O (configuration not stated)	i	i	nt	nt	i
CCN1/C(=C/c2ccc3cccc(C)c3[n+]2CC)Sc2ccccc21	53.1	60.4	i	i	i
O=C(CCOc1ccccc1)Nc1nnc(-c2ccc3c(c2)OCCO3)o1	i	i	i	i	i
CC(=O)NC1=NC(=O)/C(=C/c2cn(C(C)=O)nc2-c2ccccc2)S1	19.6	i	i	i	i
Cc1cc(C)n(C(=O)c2ccc([N+](=O)[O-])cc2Cl)n1	i	i	i	i	i
Cc1ccc(C2CC(c3ccco3)n3nc(N)nc3N2)cc1 (configuration not stated)	i	i	i	i	i
COc1ccc(-c2ccc3c(n2)CCCN3S(=O)(=O)c2ccccc2)cc1	nt	nt	i	i	nt
COc1cc(/C=C(\C#N)c2ccccn2)ccc1OCC(=O)Nc1cccc(C(F)(F)F)c1	i	i	i	i	i
COC(=O)CCC(=O)OC1(C)C(=O)C=C2C=C(C3CC3)N(c3ccccc3)C=C2C1=O (configuration not stated)	i	46.7	i	i	i
O=[N+]([O-])c1cccc(N=NN(CCO)c2cccc([N+](=O)[O-])c2)c1	i	51.9	i	i	i
COc1cc(C2Nc3cccc4cccc(c34)N2)cc(OC)c1O	i	i	i	i	28.0
COC(=O)C1=C(C)N(Cc2cccc(C(F)(F)F)c2)C(=NCC2CC2)NC1c1cccc(F)c1 (configuration not stated)	nt	nt	i	i	nt
O=C(O)c1cccc(CN2C(=O)c3ccccc3C2=O)c1	i	i	i	i	i
CCN(CC)c1ccc(/C=C/c2cccc[n+]2C)c(OC)c1	28.4	i	i	i	i
Cc1ccc(C(=O)NCc2nnc(SCC(=O)Nc3sc4c(c3C#N)CCCC4)n2C)cc1	i	i	i	25	i
CCOCCn1c(CN(C)Cc2ccccc2)nc2c1c(=O)n(C)c(=O)n2C	i	i	i	i	i
O=C(c1cnn(C(=O)c2ccco2)c1)c1cc(F)ccc1O	i	i	i	i	27.4
O=C1CCN2C=Nc3cccc4ccc1c2c34	i	i	i	i	41
O=C(/C=C/c1cn(-c2ccccc2)nc1-c1ccccc1)Nc1ccc(C(=O)O)cc1	i	i	i	i	i
Cc1cccc(N(CC(=O)N2CCN(c3ccccc3F)CC2)S(C)(=O)=O)c1	i	i	i	i	i
SMILES	IDE cell inh	PREPL inhibitor	ASAP1 inh	ARFGAP1 inh	IDE act
C(#Cc1ccccc1)C[N+]1(CC#Cc2ccccc2)CCCC1	i	i	i	i	i
COc1cc(NC(=O)N2CCNC2=O)cc(C(=O)Nc2cccc(C(F)(F)F)c2)c1	i	i	i	i	38.0
O=C(Cc1ccccc1)N/N=C/c1cc(Br)c(Br)o1	i	i	27.0	i	i
O=c1oc2c(O)cccc2cc1-c1nc2ccccc2[nH]1	nt	nt	i	i	60.7
COC(=O)c1ccc2nc(-c3ccccc3)c(Cc3cccc(Cl)c3)n2c1	nt	nt	i	i	nt
C=C(C(=O)c1ccccc1)C(C(=C)C(=O)c1ccccc1)c1ccc(OC)cc1	i	i	i	i	i
COCCNC(=S)N(C)[C@H]1C[C@H]2c3[nH]c4cccc(-c5ccccc5)c4c3CCN2C(=O)[C@H]1[C@H](C)O	nt	nt	i	i	nt
COc1ncnc2c1sc1nc(-c3ccccc3)c3c(c12)CCCC3	i	i	i	i	i
Cc1ccnc(N/C=C(/NC(=O)c2ccccc2)C(=O)N/N=C\c2ccc(Cl)cc2)n1	32.0	i	i	i	i

Compound activity from PubChem BioAssay.
